Assay outcomes as filed in PubChem BioAssay.
Arr AP2 block: blocks beta-arrestin peptide binding to AP2 adaptin; FITC-arrestin peptide / GST-AP2 beads, flow cytometry; AP2 beta2 appendage carries R879A mutation; inhibition, % at 10 µM; hit rate 0.31% among 340,000; AID 504490;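 active = inhibition above a set limit, near 3 SD of compounds lacking own fluorescence, cut at about 54% in these data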;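 note: plate controls were DMSO wells for no effect and 5 µM unlabelled arrestin peptide for full effect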
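System: GST-AP2 R879A glutathione beads | Also added: FITC-arrestin peptide, 50 nM | Times: 12 min plus 1 h, RT | Signal: Bead flow cytometry, FITC channel | Buffer or medium: PBS with 0.05% Tween 20 and 0.1% BSA | Read-out basis: Percent drop in bead-associated FITC signal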
ATG4B inhibitor: inhibitors of human ATG4B cysteine protease | ATG4B cleavage of LC3-PLA2, NBD-HPC fluorescence, 1 h | inhibition, % at 8.33 µM | hit rate 0.51% among 340,000 | AID 504462; in the data active = inhibition above about 40%
Target sequence (Q9Y4P1 whole entry, looked up): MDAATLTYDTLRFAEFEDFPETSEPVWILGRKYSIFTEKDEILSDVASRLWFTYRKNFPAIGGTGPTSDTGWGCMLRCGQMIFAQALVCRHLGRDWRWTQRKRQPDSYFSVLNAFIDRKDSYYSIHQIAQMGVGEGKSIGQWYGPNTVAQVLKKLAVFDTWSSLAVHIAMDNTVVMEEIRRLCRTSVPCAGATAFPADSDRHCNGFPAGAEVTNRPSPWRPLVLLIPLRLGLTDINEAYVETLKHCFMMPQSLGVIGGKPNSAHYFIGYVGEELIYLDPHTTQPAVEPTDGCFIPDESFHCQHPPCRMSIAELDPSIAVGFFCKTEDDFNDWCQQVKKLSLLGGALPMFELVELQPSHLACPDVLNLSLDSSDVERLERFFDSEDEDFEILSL
Exocytosis inh: blocks lytic granule exocytosis | hit rate 0.66% among 360,000 | AID 651702 | inhibition, % at 10 µM | TALL-104 LAMP-1 surface exposure, flow cytometry; cells stimulated with thapsigargin and PMA;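 active = inhibition above about 55%, limit read from the data; inconclusive = no clear call, values can overlap the other calls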
ABCB6 inh MLPCN: blocks the human ABCB6 transporter; Q9NP58; K562-ABCB6 porphyrin accumulation, flow cytometry, 1 h; active compounds read low; fluorescence ratio to DMSO, % at 10 µM; hit rate 0.19% among 360,000;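 active = fluorescence ratio to DMSO below 75%, the collection mean minus 3 SD; inconclusive = too few cells collected in the well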;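 note: signal is porphyrin accumulated inside mitochondria; 100% equals median channel fluorescence of DMSO control wells; lower ratio means ABCB6 inhibition with less porphyrin fluorescence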
Myeloid diff MLP: myeloid differentiation induction | ER-HoxA9 myeloid progenitors, lysozyme-GFP differentiation, flow cytometry | calls only at 10 µM | hit rate 1% among 360,000 | AID 624256;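 active = normalized GFP-positive differentiation at or above the plate's own cutoff, the solvent-only control mean plus 3 SD; inconclusive = no clear call, values can overlap the other calls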;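 note: cells exposed to compound for four days before flow analysis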
NRP1-CendR mod: modulators of CendR peptide binding to human neuropilin-1. hit rate 0.85% among 360,000. FAM-RPARPAR peptide binding to NRP-1, fluorescence polarization. inhibition, % at 25 µM. O14786;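 active = inhibition or corrected inhibition above about 18%, plus a signal ratio from 0.5 to 1.5, limit read from the data, passing the limit was not always enough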
Starred values were filed as active, the others as inactive; i = inactive; ? = inconclusive; nt = not tested or not shown; + = active, no number. In the library only some 3.3% were active in any assay of this set; here they are far more common.

SMILES	Arr AP2 block	ATG4B inhibitor	Exocytosis inh	ABCB6 inh MLPCN	Myeloid diff MLP	NRP1-CendR mod
CC1(c2ccc3c(c2)OCCO3)NC(=O)N(CC(=O)Nc2ccccc2SCC#N)C1=O (stereo unspecified)	1	-4	6	181	+	-32
CCOc1ccc(C(=O)NCC(=O)NCCSc2ccc(Br)cc2)cc1OCC	4	-13	-2	91	i	23*
CSc1ccccc1NC(=O)CSc1n[nH]c(C)c1[N+](=O)[O-]	4	10	4	102	i	27*
O=C(CCN1CCN(c2ccccc2)CC1)NNC(=O)Cc1ccccc1Cl	-8	-3	0	96	i	37*
O=C1/C(=C/C=C/c2ccccc2)Oc2c1ccc(O)c2CN1CCN(CCO)CC1	-8	-7	14	103	i	-107
O=C(NCc1ccc(Cl)cc1)c1cc([N+](=O)[O-])ccc1Cl	29	-2	-1	101	i	6
COc1ccc(CN2CCN(C(=O)CCC(=O)Nc3nnc(C4CCCCC4)s3)CC2)cc1F	14	-1	8	84	+	12
O=C(CSc1nccn(-c2ccc(F)c(F)c2)c1=O)NC1CCCC1	-7	-9	23	102	i	-16
CCn1c(COc2ccc(Cl)cc2)nnc1SCc1ccc(C#N)cc1	-10	-14	-2	94	i	-8
CC(C)N1CC2=C(OC(N)=C(C#N)C2c2cccnc2)/C(=C/c2cccnc2)C1 (stereo unspecified)	21	-11	4	98	i	26*
Cc1cc(C(O)c2ncc(-c3ccccc3C)[nH]2)ccc1F (stereo unspecified)	nt	nt	5	103	i	-8
O=C(NCCn1cccn1)C1CCC(=O)N(CCc2cccc(F)c2)C1 (stereo unspecified)	3	-2	26	101	i	47*
CC1(C(=O)Nc2ccc3c(c2)OCO3)CCN1C(=O)C1CCCCC1 (stereo unspecified)	nt	nt	2	100	i	1
c1ccc(SCc2cn(C[C@H]3CC[C@@H]([C@@H]4CC[C@H](Cn5cc(CSc6ccccc6)nn5)O4)O3)nn2)cc1	6	8	5	101	i	24*
Cc1ccccc1NC(=O)OCc1cccnc1Oc1ccc(Cl)cc1	21	24	-2	84	i	12
c1ccc(CN2CCCC3(CCCN(Cc4nc(CC5CC5)no4)C3)C2)cc1 (stereo unspecified)	15	-1	2	95	i	9
Cc1csc2nc(O)c(C(=O)NCCC3=CCCCC3)c(=O)n12	-16	-3	-1	94	i	-17
CCN1C(=O)N[C@@H](CCc2ccccc2)[C@@H](C(=O)OC)[C@H]1C	17	-4	15	90	+	16
O=C(NCc1nnc(SCc2ccc(F)cc2)n1-c1ccc(F)cc1)C12CC3CC(CC(C3)C1)C2	-3	-18	-1	103	i	9
CCCCSCc1ccc(C(=O)O)o1	5	-3	2	97	+	3
CC12CCC3C(=CCc4cc(O)ccc43)C1CC(=NO)C2O (stereo unspecified)	-19	-4	6	94	i	0
CCOC(=O)C1(CCc2ccccc2)CCN(C(=O)CCn2cnnn2)CC1	1	-4	3	99	i	3
Cn1cc(Br)c(NC(=O)/C=C/C(=O)O)n1	-11	-11	0	96	i	18
COc1cc(OC)cc(-c2noc([C@@H]3O[C@H](CO)[C@@H](O)[C@H]3O)n2)c1	nt	nt	20	102	i	7
CCOc1cc(-c2ccc(N)c(OCC)c2)ccc1N	12	-10	-2	99	i	43*
SMILES	Arr AP2 block	ATG4B inhibitor	Exocytosis inh	ABCB6 inh MLPCN	Myeloid diff MLP	NRP1-CendR mod
O=C(NCc1ccco1)C1CCN(C(=O)c2ccc(Cl)cc2Cl)CC1	22	2	-6	102	+	1
Cc1ccc(O)c(C=Nc2cc(C)ccc2O)c1	10	7	-1	102	+	-11
O=C(C[C@@H]1NS(=O)(=O)OC2CCCCC21)c1ccccc1 (stereo partly specified)	24	-9	0	92	i	7
O=C(Oc1c(CN2CCOCC2)cc(Cl)c2cccnc12)c1ccc(F)cc1	0	-6	0	92	+	-5
CN(C)S(=O)(=O)c1ccc(-c2csc(N/N=C/c3ccc(O)cc3)n2)cc1	11	6	101*	88	i	-2
COc1ccc(NC(=O)Nc2ccc(Br)cn2)cc1	1	4	1	100	i	24*
CCc1c(C)nc2ncnn2c1NCCc1ccc(OC)c(OC)c1	-10	0	0	87	i	-7
CCOC(=O)N/N=C\c1cccc(OC)c1OC/C=C/c1ccccc1	30	6	4	103	i	8
COc1ccc(/C(C#N)=C/c2cccnc2)cc1	10	nt	-1	96	i	19*
Nc1nsc2ccccc12	2	0	2	100	i	12
COc1ccc(N(CC(=O)NCc2ccccc2Cl)S(=O)(=O)c2c(C)n[nH]c2C)cc1	18	0	8	106	i	1
O=C(NCCc1ccccc1F)c1cccc2cccnc12	-6	6	-1	108	+	-38
COC(=O)c1c(C)c2c(C)cc3ccccn3c-2c1C(=O)OC	32	7	-2	107	i	35*
CC(=O)N1N=C(c2ccc3ccccc3c2)OC1(C)C	-5	3	-6	94	i	-10
O=C(CCS(=O)(=O)c1ccccc1)Nc1ccc(N2CCN(Cc3ccccc3)CC2)cc1	0	-20	-9	79	+	0
COc1cccc(C(=O)Nc2cccc(C(C)=O)c2)c1	-4	-2	-2	100	i	-12
Cc1ccc(S(=O)(=O)N2CCN(C(=O)c3ccccn3)CC2)cc1	-21	-6	2	103	i	11
CCn1c(CCNC(=O)c2cccs2)nnc1SCC(=O)c1ccc(OC)cc1	-1	10	1	103	i	-12
COc1ccc(-c2coc3cc(OC(C)=O)c(OC)cc3c2=O)cc1	2	-10	4	95	i	25*
COc1ccc(C(=O)Nc2ccc(S(=O)(=O)N3CCOCC3)cc2)cc1[N+](=O)[O-]	6	-10	-1	101	i	0
O=C(NCc1ccc(F)cc1)c1cccc2c1C(=O)c1ccc(N3CCC(N4CCCCC4)CC3)cc1S2(=O)=O	nt	nt	3	154	+	-125
CCCn1c(=O)c2sccc2n2c(CCCC(=O)NC3CCN(Cc4ccccc4)CC3)nnc12	28	1	-1	91	i	17
O=C(Nc1ccccc1N1CCCCC1)c1ccc(-c2cccc(Cl)c2)o1	-1	-7	5	88	i	9
O=C(c1ccc(COc2ccccc2Br)o1)N1CCN(c2ccccn2)CC1	-2	5	-4	95	i	-12
CCN(CC(=O)Nc1cccc(C(C)=O)c1)S(=O)(=O)c1ccc(C)cc1	1	-1	-2	98	i	43*
